Shown are actives, neighbours in structure and some others; about 4.3% of the full set was active somewhere.
OX1R antag-1: antagonists of human orexin 1 receptor (OX1R) | inhibition, % at 6.6 µM | AID 485270, 2010 | OX1R-expressing cells, FRET antagonist read-out | Orexin/Hypocretin receptor type 1 (Homo sapiens), O43613 | 330,000 compounds, 1.8% hits; in the data active = inhibition mostly above about 38%, no sharp cut-off; inactive = mostly below about 40%;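 note: 0% = agonist challenge alone and 100% = reference antagonist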
Target sequence (O43613 whole entry, looked up): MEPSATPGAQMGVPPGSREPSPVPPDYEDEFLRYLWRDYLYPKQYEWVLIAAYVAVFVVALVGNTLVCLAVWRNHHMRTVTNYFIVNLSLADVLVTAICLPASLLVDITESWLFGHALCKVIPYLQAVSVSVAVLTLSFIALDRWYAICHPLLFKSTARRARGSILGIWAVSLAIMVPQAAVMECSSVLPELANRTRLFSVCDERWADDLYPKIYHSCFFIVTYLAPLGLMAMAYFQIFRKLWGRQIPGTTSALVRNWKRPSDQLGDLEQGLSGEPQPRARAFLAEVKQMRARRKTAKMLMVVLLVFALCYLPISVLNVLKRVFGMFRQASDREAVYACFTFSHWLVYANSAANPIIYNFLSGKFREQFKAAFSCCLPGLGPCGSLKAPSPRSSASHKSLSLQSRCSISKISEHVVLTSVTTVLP
OX1R antag-2: OX1R (HCRTR1) antagonists, primary screen, fluorescence, CHO/OX1R cells, Fluo-8 calcium, orexin A | Orexin/Hypocretin receptor type 1 (Homo sapiens), O43613 | Fluo-8 calcium fluorescence | inhibition, % at 5 µM | 330,000 compounds, 0.43% hits | AID 434989, 2010;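 active = inhibition above its plate's threshold, mean inhibition of all tested compounds on the plate plus 3 SD, cut at about 37% in these data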;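 note: 0% = orexin A challenge wells and 100% = SB-334867-A antagonist wells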
CHO parental Ca: ATP-evoked calcium signal inhibitors, parental CHO, primary screen, counter-screen for OX1R antagonist project, cell-based, fluorescence, Fluo-8 calcium dye; inhibition, % at 5.6 µM; 330,000 compounds, 0.63% hits; parental CHO-K1, ATP-induced calcium, Fluo-8 fluorescence; AID 463079, 2010;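 active = inhibition above that plate's mean sample inhibition plus 3 SD, cut at about 26% in these data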;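 note: 0% = ATP-challenged DMSO wells and 100% = DMSO wells without ATP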
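Measured by: calcium-sensitive Fluo-8 fluorescence / Test system: CHO parental line / Controls: ATP-challenged DMSO wells low, unchallenged DMSO wells high / Measure: % inhibition / Compound: single nominal dose of 5.6 µM per compound / Replicates: single well per compound, no replicates / Reagent: ATP as calcium-mobilizing challenge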
GalR3 antagonist: GalR3 antagonists in HEK293 cells, primary screen, cell-based, fluorescence readout. inhibition, % at 3 µM. Galanin receptor type 3 (Homo sapiens), O60755. HEK293 GalR3-CNG cAMP membrane potential fluorescence; galR3 body fused to GalR1 C-terminus. 360,000 compounds, 0.44% hits;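 active = inhibition above the screen-wide average plus 3 SD, cut at about 13% in these data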;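 note: forskolin and galanin both at EC90 stimulate the cells; cAMP rise reported by CNG channel membrane potential dye signal; 0% = forskolin plus galanin with DMSO and 100% = forskolin alone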
Target sequence (O60755 1-299 limits assumed): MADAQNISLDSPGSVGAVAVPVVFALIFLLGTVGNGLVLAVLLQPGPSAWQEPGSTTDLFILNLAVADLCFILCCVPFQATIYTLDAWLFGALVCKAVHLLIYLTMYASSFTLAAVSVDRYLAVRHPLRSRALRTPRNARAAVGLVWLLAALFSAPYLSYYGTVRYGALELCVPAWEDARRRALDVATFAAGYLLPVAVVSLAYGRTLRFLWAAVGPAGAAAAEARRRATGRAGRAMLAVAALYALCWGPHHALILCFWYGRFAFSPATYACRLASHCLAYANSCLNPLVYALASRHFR
TAAR1 agonist: human TAAR1 agonists, primary screen, Fluo-8 calcium fluorescence, CHO RD-HGA16 cells. Trace amine-associated receptor 1 (Homo sapiens), Q96RJ0. vehicle wells 0%, saturating PEA agonist 100%. activation, % at 3 µM. 360,000 compounds, 0.99% hits;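 active = activation above the mean activation of all test compounds in the run plus 3 SD, cut at about 38% in these data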
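Benchmarks: low control DMSO, high control PEA (EC100); System: CHO RD-HGA16 cells carrying human TAAR1 plus Gα16; Detection: Fluo-8 fluorescence, 5 s baseline then 140 s kinetic read; Schedule: 17-24 h plating, Fluo-8 75 min 37 °C, 30 min RT; Read-out basis: % activation from peak over basal fluorescence ratio, DMSO-to-PEA scaled.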
TAAR1 antagonist: human TAAR1 antagonists, primary screen, Fluo-8 calcium fluorescence, CHO RD-HGA16 cells; 360,000 compounds, 1.5% hits; Trace amine-associated receptor 1 (Homo sapiens), Q96RJ0; antagonist; inhibition, % at 3 µM; AID 624466, 2012;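 active = inhibition above a per-plate cutoff, the mean inhibition of test compounds on that plate plus 3 SD, cut at about 49% in these data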;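 note: 0% = DMSO plus EC80 beta-PEA response and 100% = DMSO alone without agonist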
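Test system: hTAAR1-expressing CHO RD-HGA16 cells, Gα16-coupled; Probe or stimulus: EC80 β-phenethylamine stimulus; Compound dosing: single nominal final test compound concentration of 3 µM; Timing: 140 s kinetic read after compound, 140 s after agonist; Signal: Fluo-8 calcium-sensitive fluorescence; Measure: % inhibition of agonist calcium response; Controls: DMSO and EC80 PEA controls.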
* hit, by the source's call; nt = no result given.

SMILES	OX1R antag-1	OX1R antag-2	CHO parental Ca	GalR3 antagonist	TAAR1 agonist	TAAR1 antagonist
COC(=O)C1=C(C)N(Cc2ccc(Br)cc2)C(=S)NC1c1cccc(Br)c1 (stereo not drawn)	nt	nt	nt	-6.4	0.1	18.0
O=Cc1ccc([B-](F)(F)F)s1	nt	nt	nt	1.0	1.4	-1.2
COCCN1CCn2c(nc3cc([N+](=O)[O-])ccc32)C1	40.1*	-2.1	-13.0	2.1	0.9	-33.2
COc1cccc(S(=O)(=O)N(C)C[C@@H]2OCc3cnnn3CCCC(=O)N([C@@H](C)CO)C[C@@H]2C)c1	nt	nt	nt	-7.0	0.3	-14.5
COC(=O)[C@]12C[C@H](CC(=O)NCC34CC5CC(CC(C5)C3)C4)C(=O)N(Cc3ccc4c(c3)OCO4)C1=C[C@H](COCc1ccccc1)O[C@@H]2C	nt	nt	nt	-4.9	1.1	-33.4
COc1ccc(C(O)c2nc(-c3ccc(N(C)C)cc3)cs2)cc1 (stereo not drawn)	nt	nt	nt	-5.8	49.1*	40.2
CNc1cncc(-c2ccc(OC)cc2OC)n1	nt	nt	nt	-8.2	0.4	-3.6
Cc1ccc(CC#N)c(-c2c(CC#N)ccc(C)c2C)c1C	nt	nt	nt	-3.1	2.7	20.7
CCCOc1ccc(C(=O)NNC(=S)NC(C)=O)cc1	14.9	-10.1	-1.7	-2.2	12.9	-13.7
COc1ccc(-c2noc(CCC(=O)N3CCN(c4cccc(OC)c4)CC3)n2)cc1	9.4	-22.0	-21.9	-3.4	10.8	52.7*
CC(=O)c1ccc(N2CCN(C(=O)c3cc4c(C)nc5ccccc5c4o3)CC2)cc1	-1.7	-25.8	-19.0	1.9	10.0	2.6
COc1ccc2oc3ccc(OC)cc3c(=O)c2c1	61.7*	-28.2	-4.6	-1.3	1.0	-12.7
CCN(CC)CCNC(=O)c1ccc(NC(=O)c2ccc(COc3ccccc3)cc2)cc1	nt	nt	nt	-5.3	4.1	52.1*
O=C(N[C@@H](Cc1cccnc1)C(=O)N1CCC[C@H]1C(=O)NCCc1ccccc1Cl)c1ccco1	nt	nt	nt	-6.0	29.9	12.1
O=C(c1ccc(N2CCN(C(=O)c3ccc(F)cc3F)CC2)cc1)c1cccc(F)c1	29.9	19.7	28.5	-2.6	3.9	62.7*
OC1CCC(Nc2ccn3nc(-c4cccc(OCc5ccccc5)c4)cc3n2)CC1 (stereo not drawn)	nt	nt	nt	-0.7	15.3	52.8*
C/C(CCC(=O)O)=N/Nc1ccc([N+](=O)[O-])cc1[N+](=O)[O-]	63.5*	-2.4	-4.1	-6.0	2.8	15.0
Cc1ccc2nc(NC(=O)CS(=O)(=O)Cc3ccccc3)sc2c1	14.0	-12.9	-27.7	-5.0	3.4	0.8
Cc1ccc(-n2ncc3c2CCCC3NC(=O)CCn2ccnc2C)cc1C (stereo not drawn)	8.9	-22.9	-26.3	-2.0	1.4	-33.2
CC(=O)c1cn(-c2ccc([N+](=O)[O-])cc2)c(=O)n(C)c1=O	39.4*	-7.8	-7.8	-4.5	-0.7	-23.2
O=c1cc(-c2cccnc2)oc2c1ccc1ccccc12	36.4*	-12.2	-2.7	0.1	5.6	-5.0
C=CCC[C@H](Cc1ccc(F)cc1)C(=O)OC[C@@H](Cc1c[nH]c2ccccc12)NC(=O)[C@H](CC=C)CC(=O)NCCO	8.4	-13.0	-26.8	-4.6	14.5	50.9*
CC1NC(=O)c2cccnc2-n2c1nc1cc(F)ccc1c2=O (stereo not drawn)	nt	nt	nt	-6.8	2.3	-8.6
C[C@H](CO)N1C[C@H](C)[C@@H](CN(C)S(=O)(=O)c2ccccc2)Oc2ccc(NS(=O)(=O)c3cn(C)cn3)cc2C1=O	1.8	2.9	3.3	-6.1	0.1	13.3
CC1CCN(CCNC(=O)C2CCCN(S(=O)(=O)c3cccc4nonc34)C2)CC1 (stereo not drawn)	69.9*	-19.1	-0.5	-2.5	-2.2	1.9
SMILES	OX1R antag-1	OX1R antag-2	CHO parental Ca	GalR3 antagonist	TAAR1 agonist	TAAR1 antagonist
COc1ccc(N2C(=NC(=O)c3ccc(Br)cc3)SC3CS(=O)(=O)CC32)cc1 (stereo not drawn)	6.0	8.5	-1.2	-2.0	8.3	-20.4
CCCCCCCCCCCCCCCC[n+]1cccc(C(=O)N(CC)CC)c1	25.9	42.5	57.2*	-5.6	7.8	41.8
O=C(CCC(=O)N1CCOCC1)NCCc1ccccc1	6.5	-13.8	-6.4	-2.0	38.9*	62.6*
FC(F)(F)c1ccc(Cl)c(NC2=NCCCCC2)c1	22.3	-31.7	-13.7	-5.5	-0.3	-4.2
Nc1ccc(C(=O)N/N=C2\CCCc3c2[nH]c2ccccc32)cc1	15.1	-21.8	-2.5	-5.4	22.9	-7.7
O=C(Nc1ccc(C(=O)N2CCOCC2)cc1)c1ccc([N+](=O)[O-])cc1	43.7*	0.6	-9.7	-1.4	2.4	-4.7
C[C@H]1CN([C@@H](C)CO)C(=O)c2cc(Br)cnc2O[C@@H]1CN(C)C(=O)c1ccncc1	nt	nt	nt	2.1	1.0	13.1
COCCCNC(=O)C1CCCN(S(=O)(=O)c2cccc3nsnc23)C1 (stereo not drawn)	38.0	-9.9	-12.1	-3.8	1.7	-9.3
CCCn1c(SCC(=O)Nc2ccccc2OC)nnc1-c1ccco1	32.2	-14.8	-10.9	-10.0	3.9	-10.9
O=C(O)c1cc(Cl)ccc1-c1ccc(/C=C/c2cc(C(F)(F)F)[nH]c(=O)n2)o1	5.0	5.1	3.6	-6.0	67.2*	8.7
CC1CCCN(C(=O)c2cccc(S(=O)(=O)NCc3ccccc3)c2)C1 (stereo not drawn)	nt	nt	nt	-8.2	5.1	-16.9
CSC1=NSC2=NC(=O)/C(=C/c3coc4ccc(O)cc4c3=O)C(=N)N12	12.0	46.7*	36.8*	-4.5	411.8*	108.8*
CCN1/C(=C/C=C/c2oc3ccc4ccccc4c3[n+]2CC)Oc2ccc3ccccc3c21	14.1	75.9*	64.3*	nt	nt	nt
O=C(Nc1ccc(Cl)c(Cl)c1)C1=Cc2ccccc2OC1	40.7	20.9	1.1	-3.5	9.3	59.6*
Cc1cc(O)c(C(C)C)cc1NC(=S)Nc1cc(C(C)C)c(O)cc1C	nt	nt	nt	-6.0	15.1	48.1
O=C(NCc1ccncc1)C(=O)Nc1nc(C23CC4CC(CC(C4)C2)C3)cs1	12.6	-11.8	-14.1	-7.2	12.2	50.1*
CCN(CC)CCC(=O)Nc1cccc2c1C(=O)c1ccccc1C2=O	74.2*	-39.8	-12.1	-0.8	0.9	-6.9
Nc1nc(Cl)cc(N2CCC(c3cc(-c4ccc(Cl)cc4)n[nH]3)CC2)n1	18.6	53.6*	34.0*	-10.3	28.6	45.2
O=C(Cn1cnc2cc([N+](=O)[O-])ccc2c1=O)Nc1cccc(S(=O)(=O)N2CCCCC2)c1	nt	nt	nt	-3.8	-1.3	-3.9

Assay outcomes from PubChem.
